# How the values were obtained:
# [1] = Selectivity index, ratio of IC50 for human SH-SY5Y cells to Ki for human sigma 1 receptor in human Jurkat cell membranes
# [2] = target: Sigma non-opioid intracellular receptor 1 (Homo sapiens, UniProt Q99720); assay: Displacement of [3H](+)-pentazocine from human sigma 1 receptor in human Jurkat cell membranes incubated for 2 hrs by liquid scintillation counting
# [3] = Cytotoxicity against human SH-SY5Y cells after 72 hrs by MTT assay; assay type: cell-based
# Outline: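 SH-SY5Y neuroblastoma cells were grown in DMEM with 2 mM L-glutamine, streptomycin, 100 IU/mL penicillin, 1 mM non-essential amino acids and 10% heat-inactivated FBS at 37 °C under 5% CO2. Cells were seeded at 2000 per well and serum-starved 24 h, then exposed to a concentration series in <0.1% DMSO. Viability was read by colorimetric MTT. IC50 is the mean of 2–3 independent experiments.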
# [4] = Displacement of [3H]-DTG from human sigma 2 receptor in human Jurkat cell membranes incubated for 1 hr by liquid scintillation counting
# Outline: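 Competition binding on Jurkat cell membranes (10–20 µg protein per tube) with 25 nM [3H]-DTG, plus (+)-pentazocine to saturate sigma-1 sites, across a range of test concentrations. Incubation was 1 h at room temperature in 5 mM Tris/HCl, pH 7.4. Bound ligand was separated by rapid GF/B filtration with ice-cold NaCl washes and counted by liquid scintillation. Nonspecific binding was measured under similar conditions.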
# [5] = system: Jurkat; assay: Selectivity index, ratio of Ki for human sigma 2 receptor in human Jurkat cell membranes to Ki for human sigma 1 receptor in human Jurkat cell membranes; assay type: cell-based
# Outline: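 The ratio divides sigma-2 Ki by sigma-1 Ki, both measured on Jurkat membranes. Sigma-2 used 25 nM [3H]-DTG with (+)-pentazocine masking, 1 h at room temperature. Sigma-1 used 15 nM [3H](+)-pentazocine, 2 h at 37 °C. Both assays ran in 5 mM Tris/HCl, pH 7.4, with filtration and scintillation read-out.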
# [6] = system: Jurkat; assay: Selectivity index, ratio of Ki for sigma 2 receptor in rat cerebral cortex membranes to Ki for human sigma 1 receptor in human Jurkat cell membranes; assay type: cell-based
# [7] = Displacement of [3H]-DTG from rat cerebral cortex membrane sigma 2 receptor incubated for 1 hr by liquid scintillation counting; assay type: tissue-based
# Sigma non-opioid intracellular receptor 1, sequence (Q99720 whole entry): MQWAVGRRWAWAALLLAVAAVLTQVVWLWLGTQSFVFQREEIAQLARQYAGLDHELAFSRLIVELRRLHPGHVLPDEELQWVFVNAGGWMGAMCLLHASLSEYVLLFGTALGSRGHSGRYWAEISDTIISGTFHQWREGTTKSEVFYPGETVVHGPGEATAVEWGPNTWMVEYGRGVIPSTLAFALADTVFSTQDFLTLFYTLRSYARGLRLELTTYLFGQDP
SMILES,Selectivity Index [1],Ki [2] [nM],IC50 [3] [µM],Ki [4] [nM],Ratio Ki [5],Ratio Ki [6],Ki [7] [nM]
c1ccc2c(c1)CN(CCCN1CCc3[nH]c4ccccc4c3C1)C2,694,72,50,180,2.5,,
CN(CCCN1c2ccccc2Sc2ccccc21)Cc1ccccc1,611,28,17.1,280,10,,
c1ccc(C2c3[nH]c4ccccc4c3CCN2CCCN2Cc3ccccc3C2)cc1 (stereo unspecified),2179,8.4,18.3,110,13,,
c1ccc2c3c([nH]c2c1)CN(CCCN1CCCC1)CC3,<160,> 200,32.9,> 400,,,
c1ccc(C2c3[nH]c4ccccc4c3CCN2CCCN2CCCC2)cc1 (stereo unspecified),1328,36,47.8,310,9,,
CN(CCCN1CCc2c([nH]c3ccccc23)C1)CCc1ccccc1,1611,7.2,11.6,91,13,,
c1ccc2c(c1)CN(CCCN1c3ccccc3Sc3ccccc31)C2,6942,12,83.3,94,8,,
CN(CCCN1c2ccccc2Oc2ccccc21)CCc1ccccc1,2606,18,46.9,80,4,,
CN(CCCN1c2ccccc2Sc2ccccc21)CCc1ccccc1,782,11,8.6,310,28,,
CN(CCCN1CCc2oc3ccccc3c2C1)CCc1ccccc1,10160,2.5,25.4,78,31,,
CN(CCCN1CCc2c([nH]c3ccccc23)C1c1ccccc1)Cc1ccccc1 (stereo unspecified),2163,4.3,9.3,100,23,,
CN(CCCN1CCc2[nH]c3ccccc3c2C1)Cc1ccccc1,939,18,16.9,130,7,,
c1ccc2c(c1)CN(CCCN1CCc3c([nH]c4ccccc34)C1)C2,3112,8,24.9,110,14,,
CN(CCCn1c(=O)oc2cc3c(cc21)C(c1ccc(Cl)cc1)CC3=O)Cc1ccccc1 (stereo unspecified),31,160,5,50,0.3,,
c1ccc2c(c1)CN(CCCN1c3ccccc3Oc3ccccc31)C2,<55,> 200,11,140,< 1,,
CN(CCCN1CCc2[nH]c3ccccc3c2C1)CCc1ccccc1,3018,11,33.2,200,18,,
CN(CCCN1c2ccccc2Oc2ccccc21)Cc1ccccc1,<350,> 200,71.9,180,< 1,,
CN(CCCn1c(=O)oc2cc3c(cc21)C(c1ccccc1)CC3=O)Cc1ccccc1 (stereo unspecified),>1389,72,> 100,180,2.5,,
CN(CCCN1CCc2c([nH]c3ccccc23)C1c1ccccc1)CCc1ccccc1 (stereo unspecified),1073,11,11.8,93,8,,
CN(CCCN1CCc2c([nH]c3ccccc23)C1)Cc1ccccc1,3177,6.2,19.7,15,2.4,,
O=C(CCCN1CCC(O)(c2ccc(Cl)cc2)CC1)c1ccc(F)cc1 [HALOPERIDOL],,,,175,,,
O=C1C2Cc3ccccc3CN2C(=O)N1CCCN1Cc2ccccc2C1 (stereo unspecified),,5.3,,416,103,78,416
CN(CCCN1C(=O)[C@H]2Cc3ccccc3CN2C1=O)Cc1ccccc1,,,19.5,764,,,764
c1ccc2c(c1)CN(CCCN1CCc3oc4ccccc4c3C1)C2,7173,11,78.9,9.9,0.9,,
CN(CCCN1CCc2oc3ccccc3c2C1)Cc1ccccc1,34450,2,68.9,< 10,< 5,,
CN(CCCN1C(=O)[C@@H]2Cc3ccccc3CN2C1=O)Cc1ccccc1,,,> 100,496,,,496

# From ChEMBL document CHEMBL3352141, “Carboline- and phenothiazine-derivated heterocycles as potent SIGMA-1 protein ligands” (Eur J Med Chem, 2015)
